Measurements reported in ChEMBL document CHEMBL3877244, “Synthesis and biological evaluation of new aryl-alkyl(alkenyl)-4-benzylpiperidines, novel Sigma Receptor (SR) modulators, as potential anticancer-agents” (Eur J Med Chem, 2016).

Assays:
[1] = Displacement of [3H]-DTG from sigma 2 receptor in Sprague-Dawley rat liver membranes after 120 mins by scintillation counting analysis; assay type: cell membranes, Membrane
Method in brief: (§1)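 Rat liver homogenate (150 µg) incubated 120 min at room temperature with 3 nM [³H]-DTG in 50 mM Tris-HCl pH 8.0. (+)-Pentazocine 100 nM masked S1R; haloperidol 10 µM defined nonspecific binding. Ki by Cheng–Prusoff from IC50.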

[2] = biological target: Sigma non-opioid intracellular receptor 1 (Cavia porcellus, UniProt Q60492); assay: Displacement of [3H]-pentazocine from sigma 1 receptor in guinea pig brain cortical membrane after 120 mins by scintillation counting analysis; assay type: cell membranes
Sequence of Sigma non-opioid intracellular receptor 1 (Cavia porcellus, UniProt Q60492) (Q60492 whole entry): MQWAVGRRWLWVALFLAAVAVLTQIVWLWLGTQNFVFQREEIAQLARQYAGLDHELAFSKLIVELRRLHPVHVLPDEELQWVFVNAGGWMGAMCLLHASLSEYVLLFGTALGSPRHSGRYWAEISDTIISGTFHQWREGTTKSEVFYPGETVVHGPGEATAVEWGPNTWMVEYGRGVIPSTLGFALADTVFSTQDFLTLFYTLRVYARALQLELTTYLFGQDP
Method in brief: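 Nonspecific binding defined with unlabeled (+)-pentazocine. Filtration, then scintillation counting. IC50 by nonlinear regression, converted to Ki by Cheng–Prusoff.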

[3] = Displacement of [3H]-DTG from sigma 2 receptor in rat liver after 120 mins by scintillation counting analysis; method in brief: as §1
[4] = Cytotoxicity against human Paca3 cells assessed as decrease in cell viability using complete medium after 24 hrs by MTS assay; assay type: functional, cell-based; settings: Paca3, 24 h
Method in brief: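 Cells in exponential growth, 3×10^3 per well, in medium with 10% FCS. Capan-2, PaCa3, MDA-MB 231, SUM 159 and PC3 were grown in DMEM/Ham's F12 with glutamine 2 mM and insulin 10 µg/ml. U87 was grown in EMEM and LNCaP in RPMI, each with glutamine. Compound 0.1–100 µM, continuous exposure (24 h; 48 h for the 48 h lines). MTS, OD 490 nm. IC50 read graphically. Three independent experiments in octuplicate.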

[5] = Cytotoxicity against human Paca3 cells assessed as decrease in cell viability under starvation condition after 24 hrs by MTS assay; assay type: functional, cell-based; settings: Paca3, 24 h
Method in brief: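 Cells starved 24 h in low-glucose medium without FCS, then treated 24 h with compound in serum-free conditions. MTS read-out, OD 490 nm, expressed as percent of untreated control. IC50 read graphically from the dose-response plot. Three independent experiments in octuplicate.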

[6] = Displacement of [3H]DTG from sigma 2 receptor in rat brain homogenates without cerebellum; assay type: tissue-based
[7] = Antiproliferative activity against human BxPC3 cells after 24 hrs; assay type: functional, cell-based; settings: BXPC-3, 24 h
[8] = Antiproliferative activity against human AsPC1 cells after 24 hrs; assay type: functional, cell-based; settings: ASPC1, 24 h
[9] = Antiproliferative activity against human CFPAC cells after 24 hrs; assay type: functional, cell-based
[10] = Antiproliferative activity against human PANC1 cells after 24 hrs; assay type: functional, cell-based; settings: PANC-1, 24 h
[11] = Antiproliferative activity against human MIAPaCa2 cells after 24 hrs; assay type: functional, cell-based; settings: MIA PaCa-2, 24 h
[12] = Antiproliferative activity against mouse Panc02 cells after 24 hrs; assay type: functional, cell-based; settings: Panc02, 24 h
[13] = Displacement of [3H]-DTG from sigma 2 receptor in rat liver membranes after 120 mins by scintillation counting analysis; assay type: cell membranes, Membrane
Method in brief: (§2)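 Rat liver homogenate (150 µg) was incubated 120 min at room temperature with 3 nM [3H]-DTG in 50 mM Tris-HCl pH 8.0, with test compound at 10^-10 to 10^-5 M (final). 100 nM (+)-pentazocine masked S1R and 10 µM haloperidol defined nonspecific binding. Filtration and scintillation counting were used. Ki came from regression IC50 via Cheng-Prusoff.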

[14] = biological target: Sigma non-opioid intracellular receptor 1 (Homo sapiens, UniProt Q99720); assay: Binding affinity to sigma 1 receptor (unknown origin)
Sequence of Sigma non-opioid intracellular receptor 1 (Homo sapiens, UniProt Q99720) (Q99720 whole entry): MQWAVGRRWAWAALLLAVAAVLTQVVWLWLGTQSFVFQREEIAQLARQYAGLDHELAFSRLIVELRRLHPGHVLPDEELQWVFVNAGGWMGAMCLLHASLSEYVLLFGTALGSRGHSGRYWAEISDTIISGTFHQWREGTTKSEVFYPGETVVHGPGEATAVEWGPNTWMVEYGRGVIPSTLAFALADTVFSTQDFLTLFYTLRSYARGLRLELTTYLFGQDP

[15] = Binding affinity to sigma 2 receptor (unknown origin); method in brief: as §2

| SMILES | Ki [2] | Ki [3] | other results |
| --- | --- | --- | --- |
| C[C@@H]1CN(CCCn2c3ccccc3c3ccccc32)C[C@H](C)N1 [RIMCAZOLE] |  |  | Ki [1]: 302 nM |
| CC(CCN1CCC(Cc2ccccc2)CC1)c1ccc2cc(O)ccc2c1 (single isomer, unassigned; (+)) | 35 nM | 582 nM |  |
| CC(O)(CCN1CCC(Cc2ccccc2)CC1)c1ccc2ccccc2c1 (stereo in doubt; 1b) | 11 nM | 79 nM |  |
| Fc1ccc(-n2cc(CCCCN3CCC4(CC3)OCc3ccccc34)c3ccccc32)cc1 [SIRAMESINE] |  |  | IC50 [4]: 45400 nM; IC50 [5]: 6000 nM; Ki [6]: 0.12 nM |
| CC(O)(CCN1CCC(Cc2ccccc2)CC1)c1ccccc1 (stereo in doubt; 2b) | 40 nM | 240 nM |  |
| CC(O)(CCN1CCC(Cc2ccccc2)CC1)c1ccccc1 (racemic) | 9.8 nM | 57 nM |  |
| COc1ccc(C)cc1NC(=O)OC1CC2CCCC(C1)N2CCCCCCN (stereo not given) |  |  | IC50 [7]: ≤ 100000 nM; IC50 [8]: ≤ 100000 nM; IC50 [9]: ≤ 100000 nM; IC50 [10]: ≤ 100000 nM; IC50 [11]: ≤ 100000 nM; IC50 [12]: ≤ 100000 nM |
| C/C(=C\CN1CCC(Cc2ccccc2)CC1)c1ccc2cc(O)ccc2c1 | 9.6 nM | 305 nM |  |
| CC(CCN1CCC(Cc2ccccc2)CC1)c1ccccc1 (racemic) | 2.1 nM | 6.5 nM |  |
| O[C@@H](CN1C2CCC1CC(c1ccccc1)C2)c1cccc(Br)c1 (stereo not given in full) |  |  | Ki [13]: 12.3 nM; IC50 [7]: ≤ 100000 nM; IC50 [8]: ≤ 100000 nM; IC50 [9]: ≤ 100000 nM; IC50 [10]: ≤ 100000 nM; IC50 [11]: ≤ 100000 nM; IC50 [12]: ≤ 100000 nM |
| CC(CCN1CCC(Cc2ccccc2)CC1)c1ccccc1 (stereo in doubt; 6b) | 3 nM | 7.9 nM |  |
| CC(O)(CCN1CCC(Cc2ccccc2)CC1)c1ccc2cc(O)ccc2c1 (single isomer, unassigned; (-)) | 62 nM | 905 nM |  |
| CC(CCN1CCC(Cc2ccccc2)CC1)c1ccc2ccccc2c1 (single isomer, unassigned; (-)) | 6.9 nM | 98 nM |  |
| CC(O)(CCN1CCC(Cc2ccccc2)CC1)c1ccc2ccccc2c1 (racemic) | 6.9 nM | 62.5 nM |  |
| CC(CCN1CCC(Cc2ccccc2)CC1)c1ccc2cc(O)ccc2c1 (stereo in doubt; 12) | 59 nM | 314 nM |  |
| CC(CCN1CCC(Cc2ccccc2)CC1)c1ccccc1 (single isomer, unassigned; (+)) | 2.9 nM | 8.9 nM |  |
| CC(O)(CCN1CCC(Cc2ccccc2)CC1)c1ccc2ccccc2c1 (single isomer, unassigned; (+)) | 10 nM | 81 nM |  |
| CC(CCN1CCC(Cc2ccccc2)CC1)c1ccc2cc(O)ccc2c1 (single isomer, unassigned; (-)) | 13 nM | 105 nM |  |
| COc1ccc(C)cc1NC(=O)OC1CC2CCCC(C1)N2CCCCCCCCCCN (stereo not given) |  |  | Ki [14]: 133 nM; Ki [15]: 19 nM |
| COc1ccc(C)cc1NC(=O)OC1CC2CCCC(C1)N2Cc1ccc(N(C)C)cc1 (stereo not given) |  |  | IC50 [7]: ≤ 100000 nM; IC50 [8]: ≤ 100000 nM; IC50 [9]: ≤ 100000 nM; IC50 [10]: ≤ 100000 nM; IC50 [11]: ≤ 100000 nM; IC50 [12]: ≤ 100000 nM |
| CC(O)(CCN1CCC(Cc2ccccc2)CC1)c1ccc2cc(O)ccc2c1 (stereo in doubt; 9a) | 70 nM | 68 nM |  |
| CC(CCN1CCC(Cc2ccccc2)CC1)c1ccc2ccccc2c1 (single isomer, unassigned; (+)) | 6 nM | 26 nM |  |
| CC(O)(CCN1CCC(Cc2ccccc2)CC1)c1ccc2cc(O)ccc2c1 (racemic) | 27 nM | 118 nM |  |
| CC(CCN1CCC(Cc2ccccc2)CC1)c1ccc2ccccc2c1 (racemic) | 5.6 nM | 144 nM |  |
| C/C(=C\CN1CCC(Cc2ccccc2)CC1)c1ccccc1 | 0.7 nM | 47 nM |  |
| CC(O)(CCN1CCC(Cc2ccccc2)CC1)c1ccccc1 (stereo in doubt; 2a) | 27 nM | 339 nM |  |
